# Data published in ChEMBL document CHEMBL5104201, “Prodrugs of a 1-Hydroxy-2-oxopiperidin-3-yl Phosphonate Enolase Inhibitor for the Treatment of ENO1-Deleted Cancers” (J Med Chem, 2022).
# Tests used:
# [1] = test system: Panel NCI-60 (60 carcinoma cell lines); experiment: Cytotoxicity against human NCI-60 cells assessed as reduction in cell viability at 10 uM incubated for […]; format: functional
# In short: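 NCI DTP one-dose screen: single 10 μM dose, […], across the 60-line panel (some lines absent when unavailable). Cells kept in RPMI 1640 with 5% FBS and 2 mM L-glutamine, seeded at 5000–40,000 cells/well by doubling time. Percent growth given relative to drug-free untreated control and to cell number at time zero.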
# [2] = Metabolic stability of the compound in human serum measured over 16 hrs by 31P-NMR analysis; format: ADME, cell-free
# In short: (§1)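 Prodrug dissolved in DMSO and added to 80% human serum/plasma with 20% D2O, final 2 mM unless stated otherwise. Samples held at 37 °C between timepoints. Read by 31P NMR (CPD, 500 scans), with 1H–31P HSQC where applicable. Peaks integrated and normalised to the phosphate peak at 0 ppm.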
# [3] = Metabolic stability of the compound in human serum measured over 9 hrs by 31P-NMR analysis; format: ADME, cell-free; in short: as §1
# [4] = Metabolic stability of the compound in human serum measured over 366 hrs by 31P-NMR analysis; format: ADME, cell-free; in short: as §1
# [5] = Cytotoxicity against human LN-319 cells expressing ENO1 assessed as cell growth inhibition incubated for 6 days by cystal violet staining based analysis; format: functional; details: LN-319, 144 h
# [6] = Stability of compound in phosphate buffer at pH 7 incubated for 3 hrs; format: physicochemical; details: pH 7, 3 h
# In short: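 Stability followed by 31P NMR in 5 mM phosphate-buffered D2O at pH 7.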
# [7] = Prodrug conversion in human plasma assessed as (1-hydroxy-2-oxopiperidin-3-yl) phosphonic acid formation measured after 3 hrs by 31P-NMR analysis; format: ADME, cell-free; in short: as §1
# [8] = Stability of compound in culture media incubated for 72 hrs by 31P-NMR analysis; format: physicochemical
# In short: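 Prodrug (final 2 mM unless stated otherwise) in 80% DMEM with 20% D2O, kept at 37 °C between timepoints. Species followed by 31P NMR (CPD, 500 scans).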
# [9] = Stability of compound in human serum incubated for 72 hrs by 31P-NMR analysis; format: ADME, cell-free; in short: as §1
# [10] = Stability of compound in human plasma incubated for 3 hrs by 31P-NMR analysis; format: ADME, cell-free; in short: as §1
# [11] = Metabolic stability of the compound in human serum over 12 hrs by 31P-NMR analysis; format: ADME, cell-free; in short: as §1
Structure (SMILES),IC50 [5] [µM],further results
CCCCCCCCCCCCCCCCOCCCOP(=O)(O)C1CCCN(O)C1=O (configuration not stated),,Activity [1]: 14%
CC(C)OC(=O)[C@H](C)NP(=O)(Oc1ccccc1)C1CCCN(O)C1=O (some centres not stated),,Stability [2]: Stable; Stability [3]: Stable; Stability [4]: Stable
O=C1C(P(=O)(NCc2ccccc2)OCOC(=O)N2CCC(N3CCCCC3)CC2)CCCN1O (configuration not stated),> 100,
N#CCOP(=O)(OC#N)C1CCCN(O)C1=O (configuration not stated),> 100,
CC(C)C(=O)ON1CCCC(P2(=O)OCc3ccccc3O2)C1=O (configuration not stated),,Stability [6]: Stable; Drug metabolism [7]: Metabolite_Detected; Stability [8]: Stable; Stability [9]: Stable; Stability [10]: Unstable
CCCCCCCCCCCCNP(=O)(O)C1CCCN(O)C1=O (configuration not stated),> 100,
CC(C)(C)C(=O)OCOP(=O)(OCOC(=O)C(C)(C)C)C1CCCN(O)C1=O (configuration not stated),,Activity [1]: 7.1%; Stability [11]: Unstable
O=C1C(P(=O)(O)O)CCCN1O (configuration not stated),3000,
CC(C)(C)C(=O)OCOP(=O)(NCc1cccc(F)c1)C1CCCN(O)C1=O (configuration not stated),2.38,
N#CCOP(=O)(NCc1ccccc1)C1CCCN(O)C1=O (configuration not stated),0.775,
CC(C)(C)C(=O)OCOP(N)(=O)C1CCCN(O)C1=O (configuration not stated),426,
CN(C)P(=O)(OCOC(=O)C(C)(C)C)C1CCCN(O)C1=O (configuration not stated),12.9,
O=C1C(P(=O)(NCc2ccccc2)Oc2ccc(F)cc2)CCCN1O (configuration not stated),> 100,
CNP(=O)(OCOC(=O)C(C)(C)C)C1CCCN(O)C1=O (configuration not stated),5.4,
CC(C)OC(=O)[C@H](C)NP(=O)(N[C@@H](C)C(=O)OC(C)C)C1CCCN(O)C1=O (some centres not stated),> 100,
